Compound activity (PubChem BioAssay)
ABHD4 inh: inhibitors of mouse ABHD4; purified mABHD4, FP-Rh probe fluorescence polarization; inhibition, % at 8.92 µM; hit rate 0.54% among 370,000; AID 720543;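 active = inhibition exceeding the mean over every tested compound plus 3 SD, cut at about 30% in these data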;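 also: 0% = plate median of compound wells and 100% = S159A mutant with DMSO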
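Material: mouse ABHD4 enzyme, wild type; Benchmarks: S159A mutant high control, sample median low control; Buffer or medium: HEPES pH 7.0, NaCl, Pluronic buffer; Signal: fluorescence polarization; Read-out: percent inhibition of probe binding, normalized to plate controls; Timing: pre-incubation 45 min, probe exposure 60 min, at 25 °C; Dosing: 8.92 µM, single dose.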
TCR CD3 inh: human TCR-CD3 binding inhibition; TAMRA-labeled TCR probe fluorescence, biochemical; hit rate 0.37% among 360,000; inhibition, % at 9.4 µM;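 also: recombinant mutant TCR 2C K166C tagged with TAMRA read by polarization; 0% = receptor in buffer alone and 100% = receptor with positive control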
SIAE inh: human SIAE inhibition, primary screen; Q9HAT2; SIAE FP-Rh probe binding, fluorescence polarization; inhibition, % at 9.66 µM; hit rate 0.69% among 370,000;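 active = inhibition above a cutoff: mean of compounds within the control limits plus 3 SD of those, cut at about 17% in these data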;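 also: 0% = plate median of compound wells and 100% = probe without SIAE protein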
HTRA1 inh: HTRA1 (human) protease inhibition | Q92743 | recombinant HTRA1, FP-rhodamine activity-based probe, fluorescence polarization | inhibition, % at 5.96 µM | hit rate 0.5% among 340,000; in the data active = inhibition above about 36%;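 also: 0% = enzyme with DMSO and 100% = wells lacking enzyme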
Target sequence (Q92743 whole entry, looked up): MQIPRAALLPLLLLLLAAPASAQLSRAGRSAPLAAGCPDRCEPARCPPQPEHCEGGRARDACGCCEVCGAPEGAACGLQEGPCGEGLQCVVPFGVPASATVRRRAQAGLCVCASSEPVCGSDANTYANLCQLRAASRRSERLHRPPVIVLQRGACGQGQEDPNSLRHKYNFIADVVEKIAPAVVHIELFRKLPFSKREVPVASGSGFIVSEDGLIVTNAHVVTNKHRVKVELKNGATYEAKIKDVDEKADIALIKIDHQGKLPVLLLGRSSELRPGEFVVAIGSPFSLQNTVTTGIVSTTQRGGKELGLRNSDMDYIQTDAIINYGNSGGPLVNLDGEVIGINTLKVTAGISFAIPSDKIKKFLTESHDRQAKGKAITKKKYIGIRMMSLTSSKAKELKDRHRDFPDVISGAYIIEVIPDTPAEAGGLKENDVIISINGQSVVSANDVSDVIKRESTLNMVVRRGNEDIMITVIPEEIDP
PRMT1 FP inh: inhibitors of human PRMT1; Q99873; recombinant PRMT1, activity-based probe fluorescence polarization; inhibition, % at 2.79 µM; hit rate 1.3% among 370,000; AID 652257;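 active = inhibition above about 21% made by adding two undisclosed values, limit read from the data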
HTRA1 conf: confirmation of human HTRA1 inhibitors; inhibition, % at 5.96 µM; shares compounds with HTRA1 inh; hit rate 66% among 1,600; recombinant HTRA1, FP-rhodamine activity-based probe, fluorescence polarization;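 active = mean inhibition over three repeats above a set limit taken from the earlier primary screen, cut at about 37% in these data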;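 also: 0% = HTRA1 with DMSO and 100% = wells lacking HTRA1; inhibitors block probe binding so polarization drops and inhibition rises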
BSA TAMRA ctr: BSA probe counter-screen for TCR-CD3 inhibitors. shares compounds with TCR CD3 inh. TAMRA-labeled BSA probe fluorescence counterscreen. inhibition, % at 9.4 µM. hit rate 10% among 1,200. AID 652035; in the data active = inhibition above about 23%;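 also: 0% = buffer low control and 100% = reference high control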
TCR-CD3 inh conf: TCR-CD3 interaction inhibition, confirmation; shares compounds with TCR CD3 inh; TAMRA-labeled TCR probe fluorescence binding assay; inhibition, % at 9.4 µM; hit rate 48% among 1,200; AID 652036
PRMT1 inh conf: confirmation of human PRMT1 inhibitors; shares compounds with PRMT1 FP inh; recombinant His-PRMT1, activity-based probe fluorescence polarization; inhibition, % at 2.79 µM; hit rate 42% among 3,300; AID 687036;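 active = mean inhibition across replicates above the hit cutoff derived for the earlier primary screen, cut at about 22% in these data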
mABHD4 conf: ABHD4 (mouse) inhibition, FP confirmation; inhibition, % at 8.92 µM; shares compounds with ABHD4 inh; purified mABHD4, FP-Rh probe fluorescence polarization; hit rate 55% among 1,800;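 active = mean inhibition across replicates above the hit cutoff set in the primary screen, cut at about 30% in these data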;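 also: 0% = wild-type ABHD4 with DMSO and 100% = catalytically dead S159A mutant with DMSO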
An asterisk follows results filed as active; x = no result shown. Compounds with a hit are over-represented: about 2.6% of the library has one in this group of screens. Rule as the data show it, unless noted: active = inhibition above about 19%; inactive = the rest.

SMILES | ABHD4 inh | TCR CD3 inh | SIAE inh | HTRA1 inh | PRMT1 FP inh | HTRA1 conf | mABHD4 conf | others
Cc1ccc(N=C2NC(=O)/C(=C\c3ccco3)S2)cc1 | 14 | 5 | 6 | 10 | 6 | x | x
O=C(/C=C/c1ccccc1)c1cc(Br)ccc(=O)c1O | 37* | 8 | 9 | 58* | 34* | 65* | 29 | PRMT1 inh conf=28*
Oc1ccccc1N=Cc1c(O)ccc2oc3c(c12)CCCC3 | 30* | 9 | 7 | 43* | 15 | 68* | -5
Oc1cccc(/C=N/NC(=S)Nc2cccnc2)c1O | 31* | 0 | 14 | 42* | 12 | 24 | 25
COc1ccc(-c2ccc(CN3C(C(C)C)C(=O)N(Cc4cn(CC5CCCCC5)nn4)CCS3(=O)=O)cc2)cc1OC (stereo unspecified) | -8 | -5 | -3 | -47 | -2 | x | x
Nc1ccc(N=Nc2ccccc2)c2cccnc12 | 30* | 8 | 5 | 43* | 0 | 44* | 55*
CCOC(=O)c1ccc2c(c1)C1C=CCC1C(C(=O)OCC)N2 (stereo unspecified) | 35* | -3 | 13 | 44* | 23* | 54* | 45*
O=C1c2ccccc2C(=O)c2c1ccc(O)c2O | 74* | 16 | 19* | 76* | x | 93* | 88*
C=CCN1C(=O)c2ccc(C(=O)N3CCN(S(=O)(=O)c4cc(C)ccc4C)CC3)cc2C1=O | -6 | -5 | -8 | -4 | 2 | x | x
CC(=O)N1CCC(C(=O)NC2CCCc3c2cnn3-c2cc(F)cc(F)c2)CC1 (stereo unspecified) | -8 | 0 | 0 | -5 | -4 | x | x
Cc1ccc(C)c(N=Cc2cc3c(cc2[N+](=O)[O-])OCO3)c1 | 50* | -1 | 27* | 48* | 22* | 5 | 45*
COC(=O)C1=C(Nc2ccccc2NC(=O)CCCC(=O)O)CSC1 | 3 | -5 | -6 | x | -3 | x | x
COc1ccc(NC(=O)CC2SC(=Nc3ccccc3)NC2=O)cc1 (stereo unspecified) | 4 | -10 | -8 | -5 | 2 | x | x
Cc1cc2ccccc2n1CCNC(=O)c1ccc(Br)o1 | 15 | 18 | 8 | 57* | 27* | 20 | x | PRMT1 inh conf=1
Cc1cc(N2CCN(C(=O)c3[nH]c(C(F)(F)F)nc3-c3ccccc3)CC2)c2ccccc2n1 | -8 | 3 | -8 | x | -9 | x | x
CC1(C)CNc2cc(N)ccc2S1 | 38* | 0 | 6 | 72* | 12 | 13 | 40*
N#CC1=C2N=C(N)c3c(sc4c3CCCCC4)N2C2=C(C(=O)CCC2)C1c1ccccc1 (stereo unspecified) | 32* | 2 | 11 | 40* | 16 | 9 | -26
Cc1ccc(-c2cc(C(=O)Nc3nccs3)c3ccccc3n2)c(C)c1 | -3 | 0 | -12 | -39 | 2 | x | x
CC(C)C[C@@H]1COc2cccc(NCCO)c2S(=O)(=O)N1 | 0 | 7 | -2 | x | -1 | x | x
O=C1c2ccccc2C(=O)c2c1cccc2N1CCCC1 | 33* | -22 | 0 | 45* | 14 | 49* | 57*
CC(/C=N/n1c(-c2cc(C)[nH]n2)n[nH]c1=S)=C\c1ccccc1 | -4 | 6 | 9 | 2 | 1 | x | x
COc1ccc2[nH]c3c4c(ccc3c2c1)C(=O)C=CC4=O | 56* | 1 | 1 | 80* | 20 | 53* | 51*
CCN(CC)CCNc1cccc2sc3ccccc3c(=O)c12 | 9 | 1 | 3 | 6 | 2 | x | x
Cc1cc(=O)c2c(o1)C(=O)c1occc1C2=O | 58* | 9 | 5 | 46* | 36* | 15 | 61* | PRMT1 inh conf=26*
Nc1cc2c(cc1O)CCCC2 | 30* | 7 | 7 | 44* | 5 | 30 | 28
SMILES | ABHD4 inh | TCR CD3 inh | SIAE inh | HTRA1 inh | PRMT1 FP inh | HTRA1 conf | mABHD4 conf | others
O=C(O)c1ccc(NC2=C/C(=N/S(=O)(=O)c3cccs3)c3ccccc3C2=O)cc1 | 37* | 6 | 3 | 42* | 1 | 46* | 78*
CSc1ccc(/C=C/C(=O)OCC(=O)NC2CCS(=O)(=O)C2)cc1 (stereo unspecified) | 0 | 5 | -2 | 0 | -1 | x | x
CCc1ccc(S(=O)(=O)/N=C2\C=C(Nc3cccc(C(=O)O)c3)C(=O)c3ccccc32)cc1 | 65* | 1 | 11 | 70* | 6 | 66* | 84*
O=C(O)c1ccc(N2C(=O)CSC2=S)cc1 | -9 | 1 | -8 | 5 | 10 | x | x
O=[N+]([O-])c1ccc2c([N+](=O)[O-])ccc3c2c1CC3 | 40* | 9 | 16 | 54* | 17 | 38* | 90*
O=C(Cc1c[nH]c2ccccc12)Nc1ccc(Nc2cccnc2)c(-c2cccc(Cl)c2)c1 | 18 | -4 | 9 | x | -4 | x | x
Cc1cc(Br)cc(Cl)c1OCC(=O)N1CCN(C(=O)c2ccco2)CC1 | 3 | 3 | 3 | 1 | 3 | x | x
O=C(C1CC1)N1CCC(C(O)(c2ccccc2)c2ccccc2)CC1 | 1 | -1 | -2 | -1 | 2 | x | x
CCOC(=O)C(C(C)=O)c1c(Br)c(O)c(O)c2c(C(=O)c3ccc(C)cc3)coc12 (stereo unspecified) | 32* | -1 | -4 | 69* | 40* | 78* | 38* | PRMT1 inh conf=18
CC(C)(C)OC(=O)N1Cc2ccccc2C[C@H]1C(=O)N1CCC[C@H]1C(=O)O | -4 | -2 | 0 | 6 | 0 | x | x
COC(=O)c1ccccc1C(=O)N1CCCC(CNC(=O)c2ccc(F)cc2)C1 (stereo unspecified) | 1 | -1 | 6 | 3 | -2 | x | x
CCOc1ccccc1N1C(=O)CC(Nc2ccc(N3CCOCC3)cc2)C1=O (stereo unspecified) | 46* | 6 | 9 | 44* | 5 | 14 | 9
Cc1nc2cc(-c3ccsc3-n3c(C)ccc3C)[nH]n2c(=O)c1Cl | 7 | 7 | 5 | 38* | 25* | 3 | x | PRMT1 inh conf=9
O=C1Nc2ccccc2/C1=N\N=C\c1ccc(O)c(O)c1 | 48* | 32* | 4 | 49* | 33* | 78* | 44* | BSA TAMRA ctr=-15;TCR-CD3 inh conf=41*
Cc1ccc(C(=O)N[C@H](C(=O)N2CCN(c3ccccc3F)CC2)C(C)C)cc1 | -4 | -8 | -7 | 4 | -1 | x | x
CC1CCCCN1C(=O)C1CCCCN1S(=O)(=O)c1cccc([N+](=O)[O-])c1 (stereo unspecified) | 2 | 5 | -2 | 0 | -1 | x | x
CCOC(=O)c1c(C)oc2c(CC(=O)c3ccccc3)c(Cl)c(O)c(O)c12 | 26 | -6 | 8 | 46* | 27* | 4 | x | PRMT1 inh conf=4
